Assay results: ChEMBL document CHEMBL5038594, “Structural Fine-Tuning of Desmuramylpeptide NOD2 Agonists Defines Their In Vivo Adjuvant Activity” (J Med Chem, 2021)
Active and inactive are the calls of the source. The calls are words filed in the database; no cut-off is given here.

What was measured:
PBMC [1] = test: Immunostimulatory activity in human PBMC cells assessed as increase in LPS-induced IL-6 production at 2 uM incubated for 18 hrs by flow cytometry analysis; assay type: functional, cell-based
Procedure, shortened: (§1)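 Human PBMCs from healthy donors, 1 × 10^6 cells/mL in RPMI 1640 with 10% FBS, treated with 2 μM compound or 0.1% DMSO, without or with LPS 10 ng/mL, for 18 h at 37 °C. Supernatant cytokines quantified by cytometric bead array (human inflammatory panel) on a flow cytometer against recombinant standards. Four independent donors. Repeated-measures one-way ANOVA with Dunnett.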

BMDC [2] = test: Induction of mouse BMDC-mediated ovalbumin specific CD4+ T cell activation assessed as increase in IL-17A production at 10 uM incubated for 72 hrs by flow cytometric analysis; assay type: functional, cell-based
Procedure, shortened: (§2)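 BMDCs from C57BL/6 mouse tibia (7 days in GM-CSF 20 ng/mL, >90% CD11c+) pulsed 18 h with compound (1 or 10 μM) plus ovalbumin 50 μg/mL, then washed. They were cocultured 72 h with CFSE-labelled naive OT-II CD4+ T cells. CD25+/CFSE-low fraction of live Thy1.2+CD4+ cells read by flow cytometry; supernatant cytokines also measured. Duplicates of two independent experiments.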

[3] = Cytotoxicity against HEK-Blue hNOD2 cells assessed as reduction in metabolic activity at 20 uM incubated for 18 hrs by MTS assay; assay type: toxicity, cell-based; conditions: human, hek-blue hnod2, 18 h
Procedure, shortened: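 HEK-Blue NOD2 cells, 40 000 per well, exposed to 20 μM compound or 0.1% DMSO for 18 h at 37 °C, 5% CO2. Metabolic activity measured by MTS (CellTiter 96 AQueous One) reagent. Duplicates, two independent biological replicates.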

PBMC [4] = test: Immunostimulatory activity in human PBMC cells assessed as increase in LPS-induced TNF-alpha production at 2 uM incubated for 18 hrs by flow cytometry analysis; assay type: functional, cell-based; procedure, shortened: as §1
Mus musculus [5] = test: Immuno-adjuvant activity in NIH/OlaHsd mouse assessed as increase in ovalbumin specific IgG production in sera at 0.30 micromol administered subcutaneously on day 1 and as booster dose on day 21 with ovalbumin loaded neutral liposomes and measured 1 week post booster dose by ELISA; assay type: functional, organism-based; conditions: dose 0.3 µmol, time 28.0 day
Procedure, shortened: (§3)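 Groups of 5 female NIH/OlaHsd mice, 2.0–2.5 months old, immunized with ovalbumin-loaded neutral liposomes (10 μg ovalbumin per dose) containing 0.30 μmol adjuvant per dose, plus one booster dose. Serum ovalbumin-specific IgG, IgG1 and IgG2a measured 1 week after the booster. Mean ± SEM of 5 mice.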

BMDC [6] = test: Induction of mouse BMDC-mediated ovalbumin specific CD4+ T cell activation assessed as increase in CD25 expression at 1 uM incubated for 72 hrs by CFSE staining based flow cytometric analysis; assay type: functional; procedure, shortened: as §2
[7] = biological target: T1, Nucleotide-binding oligomerization domain-containing protein 1 (Homo sapiens) (UniProt Q9Y239); test: Agonist activity at NOD1 in HEK-Blue hNOD2 cells assessed as increase in NFkappaB transactivation-mediated SEAP activity measured after 18 hrs by spectrophotometric method; assay type: cell-based; conditions: HEK-Blue hNOD1, in the assay text read “HEK-Blue hNOD1 cells” for “HEK-Blue hNOD2 cells”
T1 sequence (whole entry): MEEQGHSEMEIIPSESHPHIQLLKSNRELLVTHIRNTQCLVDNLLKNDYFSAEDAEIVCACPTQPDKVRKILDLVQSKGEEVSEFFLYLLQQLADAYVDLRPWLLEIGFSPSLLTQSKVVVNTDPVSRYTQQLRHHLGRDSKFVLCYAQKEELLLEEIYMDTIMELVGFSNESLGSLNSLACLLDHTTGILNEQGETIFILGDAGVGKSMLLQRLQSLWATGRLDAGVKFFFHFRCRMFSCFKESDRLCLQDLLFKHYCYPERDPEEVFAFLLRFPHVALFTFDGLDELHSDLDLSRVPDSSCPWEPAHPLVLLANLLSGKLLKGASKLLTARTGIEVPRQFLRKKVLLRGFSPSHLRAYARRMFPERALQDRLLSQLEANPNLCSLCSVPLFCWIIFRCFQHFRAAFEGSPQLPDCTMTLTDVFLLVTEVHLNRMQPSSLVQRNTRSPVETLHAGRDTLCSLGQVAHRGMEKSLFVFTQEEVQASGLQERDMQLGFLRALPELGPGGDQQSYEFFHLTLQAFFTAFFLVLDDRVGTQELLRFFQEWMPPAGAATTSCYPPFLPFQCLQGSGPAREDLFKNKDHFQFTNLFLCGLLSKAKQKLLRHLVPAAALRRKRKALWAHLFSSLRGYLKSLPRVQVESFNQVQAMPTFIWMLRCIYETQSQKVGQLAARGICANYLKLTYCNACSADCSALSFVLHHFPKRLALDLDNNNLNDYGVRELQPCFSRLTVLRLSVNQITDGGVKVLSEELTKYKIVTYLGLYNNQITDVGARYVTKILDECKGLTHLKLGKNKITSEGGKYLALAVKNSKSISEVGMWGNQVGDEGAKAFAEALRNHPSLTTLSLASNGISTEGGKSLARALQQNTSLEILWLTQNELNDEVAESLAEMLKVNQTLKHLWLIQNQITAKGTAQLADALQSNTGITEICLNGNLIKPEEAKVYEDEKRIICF
Procedure, shortened: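 Counter-screen in HEK-Blue NOD1 cells (HEK293 stably expressing human NOD1 plus an NF-κB-inducible SEAP reporter), seeded at 2.5 × 10^5 cells/mL in HEK-Blue detection medium. Compounds at 2 μM versus 0.1% DMSO vehicle, 18 h at 37 °C, 5% CO2. SEAP read as absorbance at 630 nm. Duplicates, at least two independent experiments.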

BMDC [8] = test: Induction of mouse BMDC-mediated ovalbumin specific CD4+ T cell activation assessed as increase in IL-6 production at 10 uM incubated for 72 hrs by flow cytometric analysis; assay type: functional, cell-based; procedure, shortened: as §2
PBMC [9] = test: Immunostimulatory activity in human PBMC cells assessed as increase in LPS-induced IL-8 production at 2 uM incubated for 18 hrs by flow cytometry analysis; assay type: functional, cell-based; procedure, shortened: as §1
PBMC [10] = test: Immunostimulatory activity in human PBMC cells assessed as increase in IL-8 production at 2 uM incubated for 18 hrs by flow cytometry analysis; assay type: functional, cell-based; procedure, shortened: as §1
PBMC [11] = test: Immunostimulatory activity in human PBMC cells assessed as increase in IL-1beta production at 2 uM incubated for 18 hrs by flow cytometry analysis; assay type: functional, cell-based; procedure, shortened: as §1
PBMC [12] = test: Immunostimulatory activity in human PBMC cells assessed as increase in TNF-alpha production at 2 uM incubated for 18 hrs by flow cytometry analysis; assay type: functional, cell-based; procedure, shortened: as §1
BMDC [13] = test: Induction of mouse BMDC-mediated ovalbumin specific CD4+ T cell activation assessed as increase in TNF-alpha production at 10 uM incubated for 72 hrs by flow cytometric analysis; assay type: functional, cell-based; procedure, shortened: as §2
PBMC [14] = test: Immunostimulatory activity in human PBMC cells assessed as increase in IL-6 production at 2 uM incubated for 18 hrs by flow cytometry analysis; assay type: functional, cell-based; procedure, shortened: as §1
BMDC [15] = test: Induction of mouse BMDC-mediated ovalbumin specific CD4+ T cell activation assessed as increase in IFN-gamma production at 10 uM incubated for 72 hrs by flow cytometric analysis; assay type: functional, cell-based; procedure, shortened: as §2
BMDC [16] = test: Induction of mouse BMDC-mediated ovalbumin specific CD4+ T cell activation assessed as increase in CD25 expression at 10 uM incubated for 72 hrs by CFSE staining based flow cytometric analysis; assay type: functional; procedure, shortened: as §2
Mus musculus [17] = test: Immuno-adjuvant activity in NIH/OlaHsd mouse assessed as increase in ovalbumin specific […] associated IgG2a production in sera at 0.30 micromol administered subcutaneously on day 1 and as booster dose on day 21 with ovalbumin loaded neutral liposomes and measured 1 week post booster dose by ELISA; assay type: functional, organism-based; conditions: dose 0.3 µmol, time 28.0 day; procedure, shortened: as §3
PBMC [18] = test: Immunostimulatory activity in human PBMC cells assessed as increase in LPS-induced IL-1beta production at 2 uM incubated for 18 hrs by flow cytometry analysis; assay type: functional, cell-based; procedure, shortened: as §1
BMDC [19] = test: Induction of mouse BMDC-mediated ovalbumin specific CD4+ T cell activation assessed as increase in IL-2 production at 10 uM incubated for 72 hrs by flow cytometric analysis; assay type: functional, cell-based; procedure, shortened: as §2
Mus musculus [20] = test: Immuno-adjuvant activity in NIH/OlaHsd mouse assessed as increase in ovalbumin specific […] associated IgG1 production in sera at 0.30 micromol administered subcutaneously on day 1 and as booster dose on day 21 with ovalbumin loaded neutral liposomes and measured 1 week post booster dose by ELISA; assay type: functional, organism-based; conditions: dose 0.3 µmol, time 28.0 day; procedure, shortened: as §3
Mus musculus [21] = test: Immuno-adjuvant activity in NIH/OlaHsd mouse assessed as increase in ovalbumin specific […] associated IgG1 production in sera at 0.15 micromol administered subcutaneously on day 1 and as booster dose on day 21 and 28 with ovalbumin loaded liposomes by ELISA; assay type: functional, organism-based; conditions: dose 0.15 µmol, time 28.0 day
Procedure, shortened: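 Groups of 5 female NIH/OlaHsd mice, 2.0–2.5 months old, immunized with ovalbumin-loaded liposomes (10 μg ovalbumin per dose) containing 0.15 μmol adjuvant per dose. Liposomes were neutral (PC–cholesterol 7:5), anionic (PC–cholesterol–dicetylphosphate 7:5:1) or mannosylated (PC–cholesterol–mannose-PEG-PA 7:5:0.5). Serum ovalbumin-specific IgG, IgG1 and IgG2a measured 1 week after the second booster. Mean ± SEM.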

SMILES | Activity [7] | Activity (PBMC [1]) | Activity [3] | Activity (PBMC [4]) | Activity (Mus musculus [5]) | Activity (PBMC [9]) | Activity (PBMC [10]) | Activity (PBMC [11]) | Activity (PBMC [12]) | Activity (PBMC [14]) | Activity (Mus musculus [17]) | Activity (PBMC [18]) | Activity (Mus musculus [20]) | also measured
COc1cc(/C=C/C(=O)NCC(=O)N[C@H](C(=O)N[C@H](CCC(=O)OC2CCCC2)C(=O)OC2CCCC2)C(C)C)ccc1O | inactive | Active | Non-Toxic | Active | inactive | Active | Active | Active | Active | Active | inactive | Active | – | Activity (BMDC [2]): Active; Activity (BMDC [6]): Active; Activity (BMDC [8]): Active; Activity (BMDC [13]): Active; Activity (BMDC [15]): Active; Activity (BMDC [16]): Active; Activity (BMDC [19]): Active
CC(=O)N[C@H]1C(O)O[C@H](CO)[C@@H](O)[C@@H]1O[C@H](C)C(=O)N[C@@H](C)C(=O)N[C@H](CCC(=O)O)C(N)=O (stereo partly specified) [MURAMYL DIPEPTIDE] | inactive | Active | Non-Toxic | Active | – | Active | Active | Active | Active | Active | – | Active | – | Activity (Mus musculus [21]): Active

More lines, main results first:

Activity [7] | SMILES | Activity (PBMC [1]) | Activity [3] | Activity (PBMC [4]) | Activity (Mus musculus [5]) | Activity (PBMC [9]) | Activity (PBMC [10]) | Activity (PBMC [11]) | Activity (PBMC [12]) | Activity (PBMC [14]) | Activity (Mus musculus [17]) | Activity (PBMC [18]) | Activity (Mus musculus [20]) | also measured
inactive | CCCCCCCCCCCCCCCCCC(=O)Oc1ccc(/C=C/C(=O)NCC(=O)N[C@H](C(=O)N[C@H](CCC(=O)OCC)C(=O)OCC)[C@@H](C)O)cc1OC | Active | Non-Toxic | Active | – | Active | inactive | inactive | inactive | inactive | – | Active | inactive | –
inactive | CCCCCCCCCCCC(=O)Oc1ccc(/C=C/C(=O)NCC(=O)N[C@H](C(=O)N[C@H](CCC(=O)OCC)C(=O)OCC)C(C)C)cc1OC | Active | Non-Toxic | Active | – | Active | Active | Active | Active | Active | inactive | Active | – | –
inactive | CCOC(=O)CC[C@@H](NC(=O)[C@@H](NC(=O)CNC(=O)/C=C/c1ccc(O)c(OC)c1)C(C)C)C(=O)OCC | – | Non-Toxic | – | Active | – | – | – | – | – | – | – | Active | –
